Bridge positions count the residues as written; N and C are the ends. Square brackets hold non-standard residues; d marks the D form. Peptide text beside a SMILES is read from it. * marks the point of attachment. NMe2Val = CC(C)[C@@H](C(=O)*)N(C)C; NMeI = CC[C@H](C)[C@H](NC)C(=O)O; NMeT = CN[C@H](C(=O)O)[C@@H](C)O; NMeL = CN[C@@H](CC(C)C)C(=O)O; dHiv = CC(C)[C@@H](O)C(=O)O; NMeS = CN[C@@H](CO)C(=O)O; dNMeA = CN[C@H](C)C(=O)O
Tests used:
U87-MG GBM cells = assay: Cell viability; format: cell-based, human; settings: read-out: EC50, U87-MG cells; 72 h
How it was run: (§1)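 Cells are grown at 37 °C in 5% CO2. U87-MG and U251 are in MEM with 10% FBS, SF-268 in DMEM with 10% FBS, and SF-295 in RPMI 1640 with 10% FBS. HUVECs are pooled donors. Exposure is to the test compound (0.1 nM–1 μM) or 0.1% DMSO for 72 h. Viability is read by ATP luminescence as % of vehicle, n = 3 wells. […] comes from a logistic nonlinear fit over three independent comparisons.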

subcutaneous xenografts = settings: unmodified natural product; cited from earlier work
Hsp70 = assay: Immunoblot of Hsp70 in U87-MG cells; format: cell-based, human; settings: 1 30 nM, 2 1 μM, 24 h
How it was run: (§2)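 U87-MG cells in MEM with 10% FBS are exposed 24 h to test compound (30 nM or 1 μM) or 0.1% DMSO. Protein-matched lysates (BCA) are run on SDS-PAGE, transferred to PVDF and detected with HRP secondary. Signals are normalized to α-tubulin and expressed relative to control. Three independent experiments; one-way ANOVA then t-test.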

[1] = test system: HEK293FRT cells expressing WT or mutant (R66I) Sec61α; assay: Viability of WT versus Sec61α R66I mutant HEK293 cells; format: cell-based, human; settings: 72 h or 3 + 3 day exposure
How it was run: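 HEK293FRT cells carrying Sec61α R66I, with wild-type comparators, are grown in DMEM with 10% FBS, 6 mM L-glutamine and 1 mM pyruvate. They are exposed to increasing test compound concentrations or 0.1% DMSO for 72 h, or 3 + 3 days to avoid nutrient deprivation. ATP viability is read as % of vehicle, n = 3 wells. Logistic nonlinear fit; ≥3 independent experiments.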

BiP = assay: Immunoblot of BiP expression; format: cell-based, human
[2] = test system: WT and mutant (R66I) Sec61α HCT116 colon cancer cells; assay: Viability of WT versus Sec61α R66I mutant HCT116 cells; format: cell-based, human; settings: 72 h and 6 days (3 + 3 day exposure)
[3] = test system: patient-derived GSCs (M120, MGG6, M76, GBM8, and 157); format: cell-based, human; settings: read-out: EC50, viability of 5/6 GSC lines; 72 h
GSC 157 neurospheres = assay: Neurosphere morphology of GSC 157 by light microscopy; format: cell-based, human; settings: 100 nM, 24 h, relative to control-treated cells
How it was run: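 Patient-derived GSC 157 cells are dissociated from tumour and expanded as neurospheres in medium with heparin 2 μg/mL, EGF 20 ng/mL and bFGF 10 ng/mL. Neurospheres receive test compound at 100 nM for 24 h. Morphology and neurosphere size are compared with control-treated cells.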

GSC line 83 = assay: GSC neurosphere viability, 72 h, line 83; format: cell-based, human; settings: read-out: EC50, GSC type 83
U251 GBM cells = assay: Cell viability; format: cell-based, human; settings: read-out: EC50, U251 cells; 72 h
How it was run: as §1

Hsp90 = assay: Immunoblot of Hsp90 in U87-MG cells; format: cell-based, human; settings: 1 30 nM, 2 1 μM, 24 h
How it was run: as §2

[4] = test system: UPR markers (BiP, CHOP, sXBP1, GADD34, IRE1) mRNA; assay: qPCR of ER stress; format: cell-based, human; settings: 80 nM plus thapsigargin 300 nM, 24 h
How it was run: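 GSC neurospheres (MGG6, 83, M76, GBM8) are treated 24 h with test compound 80 nM, thapsigargin 300 nM, both together, or 0.1% DMSO. BiP, CHOP, sXBP1, GADD34 and IRE1 mRNA are measured by qPCR normalized to GAPDH and expressed as fold-change versus vehicle.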

Gluc-U87 cells = assay: Viability of adherent GLuc-U87 cells; format: cell-based, human; settings: 0.3–300 nM
SF-268 GBM cells = assay: Cell viability; format: cell-based, human; settings: read-out: EC50, SF-268 cells; 72 h
How it was run: as §1

Question: Which results are given for CC[C@H](C)[C@H]1C(=O)N[C@@H](C)C(=O)N(C)[C@@H](CC(C)C)C(=O)N[C@@H](Cc2ccc(OC)cc2)C(=O)N(C)[C@H](C)C(=O)O[C@H](C)[C@H](N(C)C(=O)[C@H](CC(C)C)N(C)C(=O)[C@H](COC)N(C)C(=O)[C@H](OC(=O)[C@H](C(C)C)N(C)C)C(C)C)C(=O)N(C)[C@@H](COC)C(=O)N1C [compound 1, Coibamide A] (NMe2Val-[dHiv][NMeS](Me)[NMeL][NMeT][NMeS](Me)[NMeI]A[NMeL]Y(Me)[dNMeA]; ester 4-C)?
Answer: EC50 (U87-MG GBM cells): 18 nM; Safety after repeat dosing in mice bearing subcutaneous xenografts (subcutaneous xenografts): adverse safety profile; Hsp70 expression (Hsp70): upregulation; Response of mutant Sec61(R66I) HEK293 cells relative to WT [1]: resistant; BiP expression, GSC line 83 (BiP; 1 250 nM and 500 nM, 2 3 µM, 72 h): decrease; BiP protein expression, GSC MGG6 neurospheres and adherent U87-MG cells (BiP; immunoblot, 24 h): downregulation; Effect of Sec61α R66I mutation on cytotoxic response relative to WT HCT116 cells [2]: mild resistance; EC50 [3]: < 4 nM; Change in neurosphere morphology (GSC 157 neurospheres): reduction in neurosphere size; EC50 (GSC line 83): ~100 nM; EC50 (U251 GBM cells): > 700 nM; Hsp90 expression (Hsp90): upregulation; Effect on thapsigargin-induced upregulation of all UPR markers, GSC line MGG6 [4]: almost completely abrogated; Cell viability at 18 h (Gluc-U87 cells): no change in cell viability; EC50 (SF-268 GBM cells): > 700 nM
